Laboratory results taken from the RNAGym collection of RNA variant scans (doi:10.1126/science.aae0568).
Fewer inactive variants are shown than the library holds.

B1: tRNA (parent)
chain: GUUCCGUUGGCGUAAUGGUAACGCGUCUCCCUCCUAAGGAGAAGACUGCGGGUUCGAGUCCCGUACGGAACG

Variants of: B1
Assay: yeast fitness relative to wild type (ratio to wild type); higher = fitter; tRNA-Arg(CCU), competitive growth, 37 C, YPD
In short: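 A pool of Saccharomyces cerevisiae strains, each with a tRNA-Arg(CCU) gene variant at the native genomic locus, was competed in YPD at 37°C for 24 hours across six parallel replicates. The variants had been chemically synthesised at a 3% per-site mutation rate over 69 sites, and gene amplicons before and after competition were read by 100-nucleotide paired-end sequencing. Darwinian fitness relative to wild type rested on changes in genotype frequencies. Genotypes required ≥ 100 starting reads, and estimates < 0.5 were set to 0.5.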
U16A A21C C30G A36G G51C G52A gave a yeast fitness of no more than 0.5.
A15U U47C C49G C55U A65U showed a yeast fitness of 0.531.
Variant A15U C22G G52A A65U has a yeast fitness of no more than 0.5.
With U16C A69G A70G the yeast fitness was 0.745.
With U16G C22A C61A the yeast fitness was no more than 0.5.
U16C G52C A70G showed a yeast fitness of no more than 0.5.
U16A C24A A43G G68A gave a yeast fitness of no more than 0.5.
U16A G39A A42G C55A C62A showed a yeast fitness of no more than 0.5.
For U16C A40C A57U G68A, the yeast fitness was 0.641.
In the case of A15U A45C C46A G67A, the yeast fitness is reported as no more than 0.5.
In the case of U16A C66U, the yeast fitness is reported as 0.897.
Work on A15G U26G C30U G52A yielded a yeast fitness of no more than 0.5.
Variant U16G A20C G67C has a yeast fitness of no more than 0.5.
With A15U A45G C49G the yeast fitness was no more than 0.5.
In the case of U16A G52A A57C, the yeast fitness is reported as 0.571.
U16A A20U C24G C33G gave a yeast fitness of no more than 0.5.
U16G C24U C49G C55G gave a yeast fitness of no more than 0.5.
G17A C24U gave a yeast fitness of 0.778.
Variant A15G U35G A43G C66U has a yeast fitness of no more than 0.5.
For U16A G17A C22G C61U G68C, the yeast fitness was 0.659.
With U16A G18A C31U A65G the yeast fitness was 0.548.
In the case of U16G A20U C60G, the yeast fitness is reported as no more than 0.5.
In the case of U16C A37G A42C A69U, the yeast fitness is reported as no more than 0.5.
G17A C22U C27A C30G showed a yeast fitness of no more than 0.5.
In the case of U16A C30G G50A C60A, the yeast fitness is reported as 0.547.
U16A U47C A70G gave a yeast fitness of 0.78.
Work on A15U C60G G67A yielded a yeast fitness of no more than 0.5.
With U16C C49G C62U the yeast fitness was 0.528.
For U16A C22G G48A, the yeast fitness was 0.994.
Variant G17A A21G U28G has a yeast fitness of 0.608.
U16C G39C showed a yeast fitness of 0.696.
U16A C62U gave a yeast fitness of 0.918.
For G17A C31A C33U U59G A65C, the yeast fitness was no more than 0.5.
In the case of A15U C29A C34G U59A A69C, the yeast fitness is reported as no more than 0.5.
Work on U16G C66U A69C yielded a yeast fitness of 0.728.
U16C U32A gave a yeast fitness of 0.682.
U16C U32C showed a yeast fitness of 0.918.
Variant U16G U26G A36G G68C has a yeast fitness of 0.629.
With U16G C29U C31A C46U the yeast fitness was 0.716.
For A15U G17C A45U C49G C55U A70U, the yeast fitness was no more than 0.5.
Variant A15U A20G C30A G63C has a yeast fitness of no more than 0.5.
With A15U G18C A21G U59A C61G the yeast fitness was no more than 0.5.
With A15U C27U U28G C33U the yeast fitness was no more than 0.5.
In the case of U16A A20C, the yeast fitness is reported as 1.02.
U16C G58C showed a yeast fitness of 1.06.
Variant U16A C31A A40C G52C has a yeast fitness of no more than 0.5.
U16A C31A A40C showed a yeast fitness of no more than 0.5.
U16G C66U showed a yeast fitness of 0.875.
With A15U C29U C33U the yeast fitness was no more than 0.5.
For U16C C34G A65U G67U, the yeast fitness was no more than 0.5.
Variant U16C C22A U53C has a yeast fitness of 0.629.
U16G C29U C46U G67C A69U gave a yeast fitness of 0.521.
With U16A A36G A57U A70G the yeast fitness was no more than 0.5.
For U16A G18C C31U G51C, the yeast fitness was no more than 0.5.
Work on A15U C30U A37G yielded a yeast fitness of no more than 0.5.
A15U A42C G48A G50C showed a yeast fitness of no more than 0.5.
For U16C C29U A36U A40C C46U, the yeast fitness was no more than 0.5.
Variant U16C C27G has a yeast fitness of 0.727.
A15U G39A showed a yeast fitness of 0.667.
With U16C C24G C30G A36U C66U the yeast fitness was no more than 0.5.
U16G C29U C30U gave a yeast fitness of no more than 0.5.
Variant U16A U19A C46U C61G has a yeast fitness of 0.571.
U16G C24U C49G C66U showed a yeast fitness of no more than 0.5.
U16A C24U C30G U35A gave a yeast fitness of 0.539.
G17A C30A showed a yeast fitness of 0.71.
Variant U16G A20G has a yeast fitness of 1.
Variant U16C A20U G25A U28C C30G has a yeast fitness of no more than 0.5.
For U16A G63A, the yeast fitness was 0.798.
A15U G25C C34A gave a yeast fitness of 0.941.
In the case of A15U A21G C24U C33U A40C A43C C49U C61U, the yeast fitness is reported as 0.516.
For U16A A20C U53C, the yeast fitness was 0.599.
Variant U16A A43G A45C has a yeast fitness of no more than 0.5.
Variant A15U C31U C33U G67A has a yeast fitness of 0.642.
In the case of U16C U59A, the yeast fitness is reported as 0.852.
For G17A C30G G67C, the yeast fitness was no more than 0.5.
In the case of U16A A37C G48C, the yeast fitness is reported as 0.546.
U16C U19G C27G C34U A40U U53A A70U gave a yeast fitness of 0.674.
Work on A15U G44C yielded a yeast fitness of 0.727.
In the case of U16A A36G G51A, the yeast fitness is reported as no more than 0.5.
Work on A15U U32A G50A G51A G56C C61G yielded a yeast fitness of 0.538.
G17A C22A A45C C46U showed a yeast fitness of 0.578.
Variant A15U C22G U32A C66A has a yeast fitness of no more than 0.5.
For A15U C33U G44C C55A, the yeast fitness was no more than 0.5.
U16C G51A gave a yeast fitness of 0.633.
With G17A A21C A42C the yeast fitness was no more than 0.5.
Work on G17A C24U C31G A65U yielded a yeast fitness of no more than 0.5.
Variant U16A U26A C49G C61A has a yeast fitness of 0.586.
U16A A42U U53A showed a yeast fitness of no more than 0.5.
U16G A36C G39C G63A A65U showed a yeast fitness of no more than 0.5.
G17A C22U C46U C66U A70C gave a yeast fitness of no more than 0.5.
In the case of U16C A69U, the yeast fitness is reported as 0.998.
U16G A36G A65G gave a yeast fitness of no more than 0.5.
For U16C G50C C66U, the yeast fitness was 0.584.
U16C G58A U59C gave a yeast fitness of 0.555.
For U16A U47C, the yeast fitness was 1.01.
U16C G17C C22G gave a yeast fitness of 0.534.
For U16A C46G A57G C61A, the yeast fitness was no more than 0.5.
For U16C C31A C34U A69C, the yeast fitness was no more than 0.5.
Variant A15U A40C C49U has a yeast fitness of 0.528.
A15U G38C G39A A43C A57U gave a yeast fitness of no more than 0.5.
Variant U16A U26A C30G U59C has a yeast fitness of no more than 0.5.
Work on U16C G18A C34G G39A C62G yielded a yeast fitness of no more than 0.5.
U16A C34U A70U showed a yeast fitness of no more than 0.5.
Work on U16C G18A C24G A45U U47C yielded a yeast fitness of no more than 0.5.
For U16G A21U C34G A40U, the yeast fitness was 0.624.
Work on U16C C34G G51A yielded a yeast fitness of 0.534.
Variant A15G U35A G48A A57G C62G has a yeast fitness of no more than 0.5.
A15U C24U A37U U54G showed a yeast fitness of no more than 0.5.
Work on A15G U35C yielded a yeast fitness of 0.892.
U16C C49A showed a yeast fitness of 0.731.
Work on A15U C30U A37G U59A yielded a yeast fitness of no more than 0.5.
In the case of U16C C27G G48C A65C, the yeast fitness is reported as no more than 0.5.
G17A A70G gave a yeast fitness of 0.866.
In the case of G17A A70C, the yeast fitness is reported as 0.842.
With A15U C49G C55U A65U the yeast fitness was 0.56.
A15U U59C gave a yeast fitness of 0.788.
For U16C G52A G56A, the yeast fitness was 0.69.
A15U C34U A57U C60U showed a yeast fitness of 0.725.
U16G U28C gave a yeast fitness of 0.862.
Variant A15U U19G has a yeast fitness of 0.631.
For U16A C24U C33U A36U A40U G56C A57G A69C, the yeast fitness was no more than 0.5.
In the case of A15U C66U A70C, the yeast fitness is reported as 0.566.
Work on A15U G38C G39A A43C U59A C60U yielded a yeast fitness of no more than 0.5.
With A15U A69C the yeast fitness was 0.77.
In the case of U16A A21U C33G, the yeast fitness is reported as no more than 0.5.
For A15U C33G C66U, the yeast fitness was no more than 0.5.
Variant G17A C31A G68C has a yeast fitness of no more than 0.5.
Work on A15G U35C A36G A37G C61G G67C yielded a yeast fitness of no more than 0.5.
For U16A U32C A37U C49G G63A A70U, the yeast fitness was no more than 0.5.
In the case of A15U U16C A40U U59A A70C, the yeast fitness is reported as no more than 0.5.
U16G A57G C62G C66U gave a yeast fitness of 0.517.
With U16C U47C C60U C62A the yeast fitness was no more than 0.5.
A15U C22G C31U G50A gave a yeast fitness of no more than 0.5.
In the case of A15G U64A, the yeast fitness is reported as 0.706.
In the case of U16G A40U C62G, the yeast fitness is reported as 0.566.
G17A C22A A45C C46U C49U showed a yeast fitness of no more than 0.5.
With U16A C30U A57U the yeast fitness was no more than 0.5.
In the case of U16A G18A C31U, the yeast fitness is reported as no more than 0.5.
Variant U16A G41A has a yeast fitness of 1.1.
In the case of U16A A20G C27U C29A G41C G63A, the yeast fitness is reported as no more than 0.5.
With G17A A20G C27G A36C the yeast fitness was 0.609.
In the case of U16G C62A, the yeast fitness is reported as 0.643.
Variant U16G G41A A69U has a yeast fitness of 0.527.
U16A U35C gave a yeast fitness of 0.91.
In the case of A15U C24A C34G G39U A65G, the yeast fitness is reported as 0.651.
In the case of A15U A20C A43C G51A G56C, the yeast fitness is reported as no more than 0.5.
Work on G17A C29U C34A yielded a yeast fitness of no more than 0.5.
A15U C29A C34G C62U G68A gave a yeast fitness of 0.616.
Variant U16A A21G C22U G48C G63C has a yeast fitness of no more than 0.5.
U16C U47A G68A gave a yeast fitness of no more than 0.5.
Variant U16A G18A G56A G67C has a yeast fitness of no more than 0.5.
Work on U16C C22A C30U C31G yielded a yeast fitness of no more than 0.5.
Work on U16C A20U C24U A65U yielded a yeast fitness of no more than 0.5.
In the case of U16C C62U, the yeast fitness is reported as 1.
U16G C34G A42G C49G C62U A69C showed a yeast fitness of 0.506.
In the case of A15U U19A A20G A40U A43U C60G C62U A65G, the yeast fitness is reported as no more than 0.5.
With U16A U53A A57G the yeast fitness was no more than 0.5.
A15U A43U C62U gave a yeast fitness of 0.611.
Work on G17A A20G C27G A36C A65U yielded a yeast fitness of no more than 0.5.
For U16G G38C, the yeast fitness was 0.653.
Work on A15U G38C G39A A43C G48A yielded a yeast fitness of no more than 0.5.
In the case of U16A C46G A70G, the yeast fitness is reported as 0.604.
With A15U C24A G25A U47C G52C C61G the yeast fitness was no more than 0.5.
A15U C46A G68U A70C showed a yeast fitness of no more than 0.5.
A15U U28G C33U gave a yeast fitness of no more than 0.5.
With A15U A57G the yeast fitness was 0.927.
Work on A15U A57C yielded a yeast fitness of 0.637.
